Screening data: PubChem BioAssay, Broad Institute
Compounds with a hit are over-represented: about 5.8% of the library has one in this group of screens.
Pf Dd2 inh – inhibitors of Plasmodium falciparum Dd2 growth; P. falciparum Dd2 growth, SYBR Green, 72 h; stronger effect = lower value; activity change, % at 10 µM; 2.3% of 94,000 active; in the data active = activity change below about -80%; inconclusive = no clear call, values can overlap the other calls
T cruzi growth-1 – blocks T. cruzi growth in NIH3T3 culture; 5.9% of 77,000 active; inhibition, % at 8.34 µM; T. cruzi beta-gal in NIH3T3, GalScreen luminescence, 90 h;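 active = mean inhibition above about 93%, with at least 55% of replicates each passing it, limit read from the data, passing the limit was not always enough; inconclusive = only one of those two conditions holds; inactive = neither condition holds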
IDH1 mut inh – IDH1 R132H (human) inhibition. O75874. IDH1 R132H reductase, diaphorase/resazurin fluorescence, 60 min. inhibition, % at 10 µM. 0.18% of 70,000 active; in the data active = inhibition above about 34%; inconclusive = no clear call, values can overlap the other calls; inactive = below about 11%;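 note: 0% = DMSO and 100% = no enzyme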
Target sequence (O75874 whole entry R132H): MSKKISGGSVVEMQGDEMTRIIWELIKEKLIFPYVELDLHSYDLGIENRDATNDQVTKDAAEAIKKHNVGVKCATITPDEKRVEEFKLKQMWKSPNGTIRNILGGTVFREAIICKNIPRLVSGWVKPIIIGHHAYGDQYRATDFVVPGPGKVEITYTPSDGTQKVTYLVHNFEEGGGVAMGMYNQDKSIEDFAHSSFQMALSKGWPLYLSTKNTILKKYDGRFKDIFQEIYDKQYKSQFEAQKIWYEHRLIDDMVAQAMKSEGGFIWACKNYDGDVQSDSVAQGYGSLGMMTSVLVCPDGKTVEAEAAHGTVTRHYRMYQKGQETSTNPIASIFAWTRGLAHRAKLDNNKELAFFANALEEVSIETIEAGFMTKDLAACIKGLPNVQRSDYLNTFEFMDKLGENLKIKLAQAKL
GASC1 inh – inhibitors of human demethylase GASC-1 KDM4C | Q9H3R0 | GST-KDM4C 2-372, H3K9me3 peptide, LANCE TR-FRET | inhibition, % at 12.5 µM | 0.15% of 96,000 active;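 active = mean replicate inhibition above about 25%, with at least 55% of replicates also reaching it, limit read from the data, passing the limit was not always enough; inconclusive = only one of those two conditions met; inactive = neither condition met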
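Material: GST-tagged GASC-1 (JMJD2C) catalytic fragment, aa 2-372 / Quantity: enzyme final amount 10 nM / Medium: HEPES buffer, pH 7.5, plus ascorbate / Doses: one test concentration per compound / Incubation: 30 min reaction, 60 min detection, RT / Measured by: LANCE TR-FRET / Read-out: inhibition from TR-FRET ratio decrease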
T cruzi growth-2 – blocks T. cruzi growth in NIH3T3 host cells | shares compounds with T cruzi growth-1 | inhibition, % at 8.35 µM | T. cruzi beta-gal in NIH3T3, GalScreen luminescence, 90 h | AID 651739 | 72% of 5,600 active;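 active = mean replicate inhibition above about 95% and at least 55% of replicates individually reaching it, limit read from the data; inconclusive = only one of the two criteria is met; inactive = neither criterion is met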
T cruzi growth-3 – inhibitors of T. cruzi proliferation; shares compounds with T cruzi growth-1; T. cruzi beta-gal in NIH3T3, GalScreen luminescence, 90 h; inhibition, % at 2.09 µM; 21% of 5,600 active; AID 651740;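 active = mean inhibition above about 95%, with at least 55% of replicates also reaching it, limit read from the data; inconclusive = meets just one of the two conditions; inactive = meets neither condition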;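 note: plate controls were neutral control median for no effect and positive control median for full effect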
3T3 cytotox – kills mouse NIH/3T3 fibroblasts. shares compounds with T cruzi growth-1. NIH/3T3 viability, CellTiter-Glo ATP luminescence, 90 h. cytotoxicity (signal decrease), % at 8.35 µM. 14% of 5,600 active;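 active = mean signal decrease across replicates above about 35% based on untreated-well scatter, with enough replicates individually passing, limit read from the data; inconclusive = no rule stated though some were filed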;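 note: 0% = median of neutral control wells and 100% = median of positive control wells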
3T3 cytotox 2 – kills mouse NIH/3T3 fibroblasts; AID 651744; NIH/3T3 viability, CellTiter-Glo ATP luminescence, 90 h; shares compounds with T cruzi growth-1; 56% of 5,600 active; inhibition, % at 24.9 µM;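 active = mean loss of cell viability signal at or above a set limit, and enough replicates individually reaching it; inconclusive = meets only the mean limit or only the replicate share; inactive = meets neither condition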;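 note: 0% = median of neutral control wells and 100% = median of positive control wells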
Numbers without * were called inactive; ? = inconclusive; / = no result given.

SMILES | Pf Dd2 inh | T cruzi growth-1 | IDH1 mut inh | GASC1 inh | T cruzi growth-2 | T cruzi growth-3 | 3T3 cytotox | 3T3 cytotox 2
COc1ccc(CN(C)C[C@@H]2Oc3c(NC(=O)Nc4ccc(OC)cc4)cccc3C(=O)N([C@H](C)CO)C[C@H]2C)cc1 | -0.7 | -8.8 | -2.9 | 0.0 | / | / | / | /
C[C@@H]1CN([C@@H](C)CO)S(=O)(=O)c2ccc(/C=C/c3ccccc3)cc2O[C@H]1CN(C)C(=O)c1ccc2c(c1)OCO2 | -87.0* | 118.1* | 4.1 | / | 105.0* | 85.1 | 41.6* | 58.7*
Cc1ccc(S(=O)(=O)N2CCN(c3ccc([N+](=O)[O-])c(NCc4ccco4)c3)CC2)cc1C | / | / | 0.7 | / | / | / | / | /
O=C(NCC[C@H]1CC[C@H](NS(=O)(=O)c2cccc(F)c2)[C@H](CO)O1)C1CCCC1 | -5.5 | / | 0.2 | -1.4 | / | / | / | /
COc1ccccc1S(=O)(=O)N1CC[C@@H]2[C@H]1c1cc(-c3cccc(C#N)c3)ccc1N(C)[C@H]2CO | 22.2 | 106.2* | / | -0.9 | 104.8* | 62.9 | ? | 33.4*
COc1ccc(NC(=O)N2CCCCN3[C@H](CO)[C@H](c4ccc(-c5ccccc5C)cc4)[C@H]3C2)cc1 | -43.0 | 48.3 | / | -2.0 | / | / | / | /
CCCC#Cc1ccc([C@@H]2[C@@H](CO)N3CCCCN(S(=O)(=O)Cc4ccccc4)C[C@H]23)cc1 | -19.3 | 94.3 | / | -0.3 | / | / | / | /
COc1ccc2c3c([nH]c2c1)[C@H](CO)N(C(=O)c1cccc(F)c1)CC31CN(C(=O)CC2CC2)C1 | -77.9 | / | / | 6.2 | / | / | / | /
COc1ccc(CN(C)C[C@@H]2Oc3ccc(NS(=O)(=O)c4ccc(C)cc4)cc3CC(=O)N([C@@H](C)CO)C[C@@H]2C)cc1 | -10.9 | 107.6* | 2.7 | -1.7 | 84.6 | 13.1 | 10.8 | 22.5
C[C@@H]1CN([C@@H](C)CO)C(=O)c2c(c3ccccc3n2C)-c2ccccc2CO[C@@H]1CN(C)Cc1cccnc1 | -54.0 | 135.3* | 6.1 | 1.7 | 99.1* | 13.1 | 19.0 | 69.0*
C[C@H](CO)N1C[C@H](C)[C@H](CN(C)Cc2cccc(O)c2)OCc2ccccc2-c2c(n(C)c3ccccc23)C1=O | -9.9 | / | / | / | / | / | / | /
C[C@@H]1CN([C@H](C)CO)S(=O)(=O)c2ccc(-c3ccncc3)cc2O[C@H]1CN(C)C(=O)C1CCC1 | -1.5 | 103.2* | / | 0.8 | 89.2 | 29.1 | 18.0 | 41.6*
O=C(NC1CCCC1)N1CCCCN2[C@@H](CO)[C@H](c3ccc(-c4ccccc4)cc3)[C@@H]2C1 | 0.6 | 113.1* | / | -1.2 | 95.2* | 43.5 | 3.5 | 94.6*
O=C(Nc1cccc(F)c1)N1CCCCN2[C@H](CO)[C@@H](c3ccc(-c4ccncc4)cc3)[C@@H]2C1 | -68.9 | 103.0* | / | 0.7 | 113.1* | 49.7 | 36.0* | 30.8*
O=C(C[C@@H]1CC[C@H]2[C@@H](COC[C@@H](O)CN2C(=O)Nc2ccc(Cl)c(Cl)c2)O1)NCc1ccc(Cl)c(Cl)c1 | -3.1 | 85.9 | / | 0.1 | / | / | / | /
COc1ccccc1CNC(=O)C[C@H]1CC[C@H]2[C@@H](COC[C@@H](O)CN2Cc2ccc3c(c2)OCO3)O1 | 4.2 | 17.9 | / | -1.3 | / | / | / | /
COc1ccc(C2(CNC(=O)CC#N)CCCC2)cc1OC | / | / | -0.9 | / | / | / | / | /
COc1ccc(C(=O)CSc2ncnc3sc4c(c23)CCCC4)cc1 | / | / | -0.6 | / | / | / | / | /
CC(O)c1nc2ccccc2n1CCCOc1ccc(Cl)cc1 (stereo not drawn) | / | / | -0.6 | / | / | / | / | /
COCC(=O)N1CC[C@@H]2[C@H]1c1cc(-c3ccccc3)ccc1N(C)[C@@H]2CO | 14.8 | 107.8* | / | 2.3 | 96.1* | 84.8 | -9.2 | -3.5
COc1ccc(S(=O)(=O)N[C@@H]2C=C[C@@H](CC(=O)N3CCC(Cc4ccccc4)CC3)O[C@H]2CO)cc1 | -37.0 | ? | -0.4 | -0.7 | 64.9 | -6.7 | -6.7 | 31.7*
CN1C(=O)c2cc(NC(=O)c3ccc(F)c(F)c3)ccc2OC[C@@H]2O[C@@H](CC(=O)N[C@H]3CCN(Cc4ccccc4)C3)CC[C@H]21 | / | 98.7* | / | -3.9 | ? | 84.1 | -18.6 | -1.2
COc1cc2c(cc1O)C1(O)Cc3ccc4c(c3C1N(C)CC2)OCO4 (stereo not drawn) | / | / | -0.6 | / | / | / | / | /
